From ChEMBL document CHEMBL1134481, “Development of a pharmacophore model for histamine H3 receptor antagonists, using the newly developed molecular modeling program SLATE” (J Med Chem, 2001) come the findings set out here.

In the first assay the target is T1, Histamine H3 receptor (Rattus norvegicus, UniProt Q9QYN8). Nature of the assay: (§1) Ability to displace [3H]Nalpha-methylhistamine from histamine H3 receptors in homogenates of rat cerebral cortex. The assay is classed as tissue-based.
T1 sequence (Q9QYN8 whole entry): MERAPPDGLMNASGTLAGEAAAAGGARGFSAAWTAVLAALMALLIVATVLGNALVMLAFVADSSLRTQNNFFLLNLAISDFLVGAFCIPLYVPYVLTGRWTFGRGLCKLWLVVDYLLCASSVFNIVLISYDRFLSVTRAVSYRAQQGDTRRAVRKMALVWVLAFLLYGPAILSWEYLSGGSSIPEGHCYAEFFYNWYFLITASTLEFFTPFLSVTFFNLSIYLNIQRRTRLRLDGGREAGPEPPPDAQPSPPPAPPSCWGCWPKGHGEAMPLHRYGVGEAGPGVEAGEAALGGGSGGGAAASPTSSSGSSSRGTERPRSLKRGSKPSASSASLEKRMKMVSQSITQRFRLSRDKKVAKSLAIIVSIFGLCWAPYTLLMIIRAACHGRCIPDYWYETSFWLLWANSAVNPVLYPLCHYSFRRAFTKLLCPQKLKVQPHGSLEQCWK
Settings: not given
An outline of the steps: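 Rat cortex membranes were made by homogenizing in Tris/HCl (50 mM, 5 mM MgCl₂, 145 mM NaCl, pH 7.4) and spinning at 800g, then twice at 40000g. Binding used 30 µg protein and 1 nM [³H]-Nα-methylhistamine with 0.1–10 000 nM compound, in 50 mM Na⁺ phosphate pH 7.4, for 40 min at 25 °C. Samples were filtered on PEI-treated GF/C and counted by scintillation. Ki = IC50/(1+[ligand]/Kd).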
As a reminder, the Ki is a measure of affinity in units of concentration, obtained from inhibition or displacement. A high value points to lower affinity. `O=C(Cc1ccc(Cl)cc1)OCCCc1c[nH]cn1` returned a Ki of 14 nM. This lies in the double-digit nanomolar range.

`N=C(Cc1ccc(Cc2cnc[nH]2)cc1)NCc1ccc(Cl)cc1` yielded a Ki of 7 nM.

The molecule `CC(C)(C)CC#CC1CC1c1cnc[nH]1` (stereo unspecified) came in with a Ki of 0.18 nM. This Ki is about 39-fold lower than that of the molecule before. `NC(/C=C/C1CC1c1c[nH]cn1)CC1CCCCC1` (stereo unspecified): the affinity, expressed as Ki, was 0.4 nM.

The target of the next assay is Histamine H3 receptor (Cavia porcellus, UniProt Q9JI35). Nature of the assay: Displacement of [3H]Nalpha-methylhistamine from histamine H3 receptors in homogenates of rat cerebral cortex. The assay is classed as tissue-based. Conditions: read-out: pA2 (converted).
Chain of Histamine H3 receptor (Cavia porcellus, UniProt Q9JI35) (Q9JI35 whole entry): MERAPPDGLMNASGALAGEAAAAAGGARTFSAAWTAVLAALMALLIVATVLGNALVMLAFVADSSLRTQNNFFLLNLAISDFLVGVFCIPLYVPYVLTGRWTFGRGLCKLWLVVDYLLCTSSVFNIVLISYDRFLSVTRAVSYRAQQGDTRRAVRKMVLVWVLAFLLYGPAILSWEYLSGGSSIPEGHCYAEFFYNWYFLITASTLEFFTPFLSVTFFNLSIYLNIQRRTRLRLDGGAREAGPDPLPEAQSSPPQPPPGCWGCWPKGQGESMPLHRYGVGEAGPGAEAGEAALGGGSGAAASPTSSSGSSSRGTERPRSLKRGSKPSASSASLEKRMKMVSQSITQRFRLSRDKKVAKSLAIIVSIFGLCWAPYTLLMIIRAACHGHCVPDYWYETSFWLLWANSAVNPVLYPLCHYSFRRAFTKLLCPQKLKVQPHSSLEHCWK
Turning to `Ic1ccc(COCCCc2c[nH]cn2)cc1` [IODOPROXYFAN], the Kb is 5.01 nM. The same measure, in the same setting: with `O=C(NCCCc1c[nH]cn1)NC1CCCCC1` the figure was 50.1 nM; with `c1nc(CCC2CCNCC2)c[nH]1`, 3.98 nM; with `S=C(NC1CCCCC1)N1CCC(c2cnc[nH]2)CC1` [THIOPERAMIDE], 1.26 nM. Turning to `NC(=NCc1ccc(Cl)cc1)SCCCc1cnc[nH]1` [CLOBENPROPIT], the Kb is 0.158 nM.

For `Clc1ccc(CNCCCCCc2c[nH]cn2)cc1`, the Kb is 1.26 nM. On to `Clc1ccc(Cc2noc(CCCc3cnc[nH]3)n2)cc1`, for which the Kb is 7.94 nM.

A further assay concerns the target T1, Histamine H3 receptor. Described as §1. In kind it is tissue-based.
Settings: not given
An outline of the steps:
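Binding used 30 µg protein and 1 nM [³H]-Nα-methylhistamine with 0.1–10 000 nM compound, in 50 mM Na⁺ phosphate pH 7.4, for 40 min at 25 °C. Samples were filtered on PEI-treated GF/C and counted by scintillation. Ki = IC50/(1+[ligand]/Kd).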
Molecule `CCCS/C(=N/C)NCc1ccc(Cl)cc1` had a Ki of more than 100000 nM. Same read-out and setting: with `C/N=C(/NCc1ccc(Cl)cc1)SCCCc1c[nH]cn1` the figure was 3.16 nM. Still for that read-out and setting: under `c1nc(CCCS/C(=N/C2CCCCC2)NC2CCCCC2)c[nH]1` stands 12.6 nM; under `Clc1ccc(CN=C(NC2CCCCC2)SCCCc2cnc[nH]2)cc1`, 0.501 nM; under `CC/N=C(\NCc1ccc(Cl)cc1)SCCCc1c[nH]cn1`, 7.94 nM.
